# RGS4 inh = inhibitors of human RGS4; P49798; HEK293 M3R/RGS4 inducible, Fluo-4 calcium flux; stronger effect = higher value; triggered by carbachol at its EC20; B-score at 10 µM; 310,000 tested, 0.45% active;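 active means B-score, a plate-corrected calcium signal, over three deviations above library mean, with baseline fluorescence within five deviations of library mean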;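 further: RGS4 expression induced by doxycycline in cells with stable M3 receptor; B-score is computed from the integrated fluorescence ratio over baseline after carbachol; higher B-score means a larger calcium signal and so more RGS4 inhibition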
# Target sequence (P49798 whole entry, looked up): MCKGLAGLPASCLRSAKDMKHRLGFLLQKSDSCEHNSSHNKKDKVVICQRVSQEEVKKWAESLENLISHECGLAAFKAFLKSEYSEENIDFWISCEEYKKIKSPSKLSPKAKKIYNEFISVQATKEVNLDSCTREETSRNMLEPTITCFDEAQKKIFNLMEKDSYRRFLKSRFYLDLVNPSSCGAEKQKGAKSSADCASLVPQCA
# MrgX1 allo act = human MrgX1 positive allosteric modulation, primary screen; MrgX1-HEK293, Fluo-4 calcium flux, FDSS; stronger effect = higher value; AID 588675; Q96LB2; 310,000 tested, 0.63% active; B-score at 10 µM;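 active means plate-corrected calcium response at least 3 library SD above typical, normal starting fluorescence, not activating the receptor alone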;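 further: compound read alongside a low EC10 to EC30 dose of BAM8-22 agonist; peak minus trough fluorescence over baseline measured at the second addition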
# Target sequence (Q96LB2 whole entry, looked up): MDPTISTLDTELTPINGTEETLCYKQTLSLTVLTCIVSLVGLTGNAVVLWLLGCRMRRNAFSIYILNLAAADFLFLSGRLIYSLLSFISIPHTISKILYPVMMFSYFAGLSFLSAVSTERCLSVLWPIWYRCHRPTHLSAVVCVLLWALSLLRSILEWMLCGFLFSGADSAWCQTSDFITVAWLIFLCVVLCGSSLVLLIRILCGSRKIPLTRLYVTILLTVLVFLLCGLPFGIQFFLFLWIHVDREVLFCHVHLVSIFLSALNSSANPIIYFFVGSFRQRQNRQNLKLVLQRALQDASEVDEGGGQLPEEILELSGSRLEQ
# RGS4 act = potentiators or activators of RGS4 | HEK293 M3R/inducible RGS4, carbachol calcium flux Fluo4; stronger effect = lower value | B-score at 10 µM | 310,000 tested, 0.92% active | AID 463111;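 active means B-score of the integrated calcium signal more than 4 SD below the library mean, with starting fluorescence not abnormally high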;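 further: negative B-score means reduced calcium response which marks RGS4 activation or potentiation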
#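 test system = M3R-expressing HEK293 line, RGS4 induced by doxycycline | probe or stimulus = carbachol at ECmax as muscarinic agonist stimulus | timing = dye loading 30 min 37 °C, buffer rest 30 min RT | signal = calcium dye Fluo4 fluorescence | evaluation = B score from integrated fluorescence ratio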
# MrgX1 ag = activates human MrgX1 receptor signaling | Q96LB2 | MrgX1-HEK293 cells, Fluo-4 calcium fluorescence, agonist mode; stronger effect = higher value | B-score at 10 µM | 310,000 tested, 0.44% active | AID 588627;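 active means calcium response B-score plate-corrected fluorescence ratio at least 3 library SD, with starting fluorescence B-score inside 5 SD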
#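 Assay system: MrgX1-expressing HEK293 cells / Amount: fifteen thousand cells per well / Doses: test compound in the initial addition of three / Timing: cells plated overnight, dye loaded 0.5 h 37 °C, 0.5 h room temperature / Technique: kinetic calcium dye fluorescence, Fluo-4 NW / Control set: positive and negative controls per plate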
# MrgX1 antagonist = human MrgX1 receptor antagonism, primary screen. Q96LB2. MRGX1-HEK293 calcium flux, Fluo-4, BAM8-22 antagonism; stronger effect = lower value. B-score at 10 µM. 310,000 tested, 1.3% active. AID 588676;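 active means calcium-response B-score plate-corrected more than 3 library SD below zero, starting fluorescence within 5 deviations, no agonist response on first addition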;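 further: peak minus trough fluorescence over baseline after final BAM8-22 challenge near maximal dose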
# MrgX1 ant reconf = confirmation of human MrgX1 receptor antagonists. shares compounds with MrgX1 antagonist. MrgX1-HEK293, BAM8-22 calcium flux, Fluo-4; stronger effect = lower value. remaining BAM8-22 calcium response % of control (stronger effect = lower value), % at 10 µM. 2,300 tested, 19% active;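 active means remaining agonist calcium response no higher than 100% minus 3 SD of agonist-only control wells, with starting fluorescence near control levels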;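 further: agonist BAM8-22 given at a near maximal EC90 to ECmax level; peak minus minimum fluorescence divided by baseline after agonist addition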
# HEK293 Ca flux = activity in parental HEK293 cells lacking MrgX1; shares compounds with MrgX1 antagonist; Fluo-4 calcium fluorescence, FDSS; fluorescence ratio F(max-min)/F0 at 10 µM; 4,000 tested, 2% active; AID 624111;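 active means duplicate-averaged calcium fluorescence ratio at least three times the standard deviation of buffer wells, a nonspecific response in parental cells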
# HEK293 Ca counter = activity in parental HEK293 cells without MrgX1; shares compounds with MrgX1 antagonist; parental HEK293 calcium flux, Fluo-4 fluorescence ratio; stronger effect = higher value; fluorescence ratio F(max-min)/F0 at 10 µM; 4,000 tested, 0.4% active;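 active means calcium fluorescence ratio, averaged over duplicates, at least 3 SD of the buffer-well ratio, meaning a nonspecific response in receptor-free cells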;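 further: untransfected parental HEK293 lacking MrgX1 used as counterscreen for MrgX1 allosteric activators; fluorescence change taken during the second addition on a kinetic imager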
# HEK293 Ca cntr2 = counter-screen for MrgX1 activators: effect in parental HEK293 cells; fluorescence ratio F(max-min)/F0 at 10 µM; Fluo-4 calcium fluorescence (FDSS); stronger effect = higher value; shares compounds with MrgX1 antagonist; 4,000 tested, 8.7% active;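 active means calcium fluorescence ratio at least three times the spread of buffer wells, meaning a non-specific response in parental cells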
# * marks the source's active call; other numbers are inactive results; i = inactive; . = not tested or not shown. Rows were chosen to be rich in hits. Some 3.5% of all compounds tested hit in one or more screens of this group.
SMILES,RGS4 inh,MrgX1 allo act,RGS4 act,MrgX1 ag,MrgX1 antagonist,MrgX1 ant reconf,HEK293 Ca flux,HEK293 Ca counter,HEK293 Ca cntr2
CCN(CC)CCOC(=O)C1(c2ccc(OC)c(OC)c2)CCCC1,i,i,i,i,i,.,.,.,.
CCOC(=O)c1ccc(NC(=O)/C=C/c2cccs2)cc1,i,i,i,i,i,.,.,.,.
CC(C)(C)c1ccccc1NC(=O)CN1C(=O)NC(Cc2ccccc2)C1=O (configuration not stated),i,i,i,i,i,.,.,.,.
Cc1c(C(=O)N2CCN(c3ncccn3)CC2)sc2nc3n(c(=O)c12)CCCC3,i,i,i,i,-7.4*,i,i,i,i
CCCCCCOc1ccc(/C(N)=N/O)cc1,i,i,i,i,i,.,.,.,.
CCOC(=O)Nc1ccc2c(CN3C(=O)NC(CC)(CC)C3=O)cc(=O)oc2c1,i,i,i,i,-4.7*,81%*,i,i,i
O=C1CC(N2CCSCC2)C(=O)N1c1cccc(Br)c1 (configuration not stated),i,i,i,i,-9.1*,i,i,i,i
CCc1ccc(OC(C)C(=O)Nc2ccc(S(=O)(=O)Nc3nccs3)cc2)cc1 (configuration not stated),i,i,i,i,-6.5*,74%*,i,i,46*
O=C(Nc1cccc(O)c1)c1cc(-c2ccccc2Cl)on1,i,i,i,i,i,.,.,.,.
COc1cc(/C=C2/NC(=O)N(c3cccc(Cl)c3)C2=O)ccc1O,i,i,i,i,i,.,.,.,.
CCn1c(SCC(=O)Nc2ccc(C(C)=O)cc2)nc2nc3c(cc2c1=O)CCCC3,i,i,i,i,-5.8*,i,i,i,i
CCCCNCc1cc(OCC)c(OCC)cc1Br,i,i,i,i,i,.,.,.,.
O=C(N/N=C/c1cc2cc3c(cc2nc1Cl)OCCO3)c1ccccc1O,i,i,i,i,i,.,.,.,.
COc1ccccc1CCNC(=O)CN1C(=O)c2ccccc2S1(=O)=O,i,i,i,i,i,.,.,.,.
COc1cccc(C(=O)N2CCN(C(=O)c3cccc4ccccc34)CC2)c1OC,i,i,i,i,-4.9*,85%*,i,i,i
Cc1ccc(-c2csc(N(CC3CCCO3)C(=O)c3ccco3)n2)cc1 (configuration not stated),i,i,i,i,-4.7*,i,i,i,i
O=C(CN1C(=O)NC2(CCCc3ccccc32)C1=O)N1CCc2ccccc2C1 (configuration not stated),i,i,i,i,-9.3*,85%*,i,i,i
CN(C)CCCNS(=O)(=O)c1ccc(N2CCC(c3ccc(Cl)cc3)=N2)cc1,i,i,i,i,-14*,60%*,i,i,i
O=C(/C(=C(\O)c1ccccc1)c1ncc[nH]1)c1ccccc1,i,i,i,i,-9.7*,i,i,i,i
Cc1ncc(CO)c(CNc2ccc(Oc3ccccc3)cc2)c1O,i,i,i,i,i,.,.,.,.
Cc1noc2ncnc(Oc3cc(Cl)ccc3Cl)c12,i,i,i,i,i,.,.,.,.
CC1CCCC(NC(=O)c2cccc(S(=O)(=O)N3CCN(c4ccccc4)CC3)c2)C1C (configuration not stated),i,i,i,i,-9.2*,i,i,i,i
COc1ccc(N(C(=O)c2ccc(S(=O)(=O)N3CCCC3)cc2)C2C=CS(=O)(=O)C2)cc1 (configuration not stated),i,i,i,i,i,.,.,.,.
O=C(O)Cn1c(=O)c2c3c(sc2n(Cc2ccc(Cl)cc2Cl)c1=O)CCCC3,i,i,i,i,i,.,.,.,.
CC(=O)c1cc2c(cc1NC(=O)CSc1nc3ccccc3[nH]1)OCO2,i,i,i,i,-6.6*,75%*,i,i,i
SMILES,RGS4 inh,MrgX1 allo act,RGS4 act,MrgX1 ag,MrgX1 antagonist,MrgX1 ant reconf,HEK293 Ca flux,HEK293 Ca counter,HEK293 Ca cntr2
OCCNc1nnc(-c2ccccc2)c(-c2ccccc2)n1,i,i,i,i,i,.,.,.,.
O=C(NNC(=S)NC(=O)c1ccccc1[N+](=O)[O-])c1ccccc1[N+](=O)[O-],i,i,i,i,i,.,.,.,.
O=C(O)c1ccc(CSc2nc(-c3ccccc3)cc(C(F)(F)F)n2)cc1,i,i,i,i,i,.,.,.,.
O=C(NCCCN1CCOCC1)c1cccc(S(=O)(=O)Nc2ccccc2Cl)c1,i,i,i,i,i,.,.,.,.
Cn1cc([C@@H]2C[C@H]3CN(Cc4cccc(Cl)c4)C(=O)[C@]34CCCN24)c2ccccc21,i,i,i,i,-5.2*,i,i,i,i
Cc1cccc(NC(=S)Nc2c(C)n(C)n(-c3ccccc3)c2=O)c1C,i,i,i,i,-18*,i,i,i,i
COc1ccc(-n2c(COc3ccc(Cl)cc3)nnc2SCc2ccc(C#N)cc2)cc1,i,i,i,i,i,.,.,.,.
Cc1c(Cc2ccccc2)sc(/N=C/c2ccc3ccccc3c2)c1C(N)=O,.,i,.,i,i,.,.,.,.
Cc1nn(CCO)c2nc(-c3cccs3)cc(C(F)(F)F)c12,i,i,i,i,-9.5*,i,i,i,i
CCN(C(=O)Cc1c(C(=O)O)n(C)c2ccccc12)c1ccc(F)cc1,i,i,i,i,-5*,i,i,i,i
Cn1nc(C(=O)OCC(=O)Nc2sccc2C(N)=O)c2ccccc2c1=O,i,i,i,i,i,.,.,.,.
CC(C)(CO)NC(=O)Nc1ccc(Cl)c(Cl)c1,i,i,i,i,-7.7*,i,i,i,i

# Source: PubChem
